Laboratory results taken from ChEMBL document CHEMBL1154491, “Synthesis, structure, antimicrobial and antioxidant investigations of dicoumarol and related compounds” (Eur J Med Chem, 2008).
Converted amounts (≈) assume the structure as drawn. The source made the active and inactive calls. No cut-off for these calls is given here.

What was measured:
[1] = Antioxidant activity assessed as ABTS radical scavenging activity by TEAC method; assay type: functional
Summary of the method: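 The ABTS radical cation was diluted in PBS, pH 7.4, to an absorbance of 0.70 ± 0.02 at 734 nm at 37 °C. Graded dilutions of compound were added, and absorbance was read at 5, 10, 15 and 20 min after addition.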

Mus musculus = assay: Acute toxicity in mouse at 2 g/kg; details: in vivo
Staphylococcus aureus = assay: Antimicrobial activity against 1.5X10'-3 cfu/ml Staphylococcus aureus ATCC 6538 after 1 to 4 days; assay type: functional
Summary of the method: (§1)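 Compounds were dissolved in acetone (10 mg/mL stock) and diluted with culture medium into serial dilutions. Tests used Mueller-Hinton broth with 1% Tween 20, incubated aerobically at 36 ± 1 °C for 1–4 days alongside duplicate blanks. Growth was scored by turbidimetry or by plating on agar, and MIC was recorded.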

Cutibacterium acnes = assay: Antimicrobial activity against 1X10'-3 cfu/ml Propionibacterium acnes ATCC 11827 after 1 to 4 days; assay type: functional
Summary of the method: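 Compounds were taken from an acetone stock (10 mg/mL), diluted in culture medium and set up as serial dilutions with duplicate blanks. After 1–4 days of incubation, bacterial growth was estimated by turbidimetry or agar plating to give the MIC.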

[2] = system: Staphylococcus epidermidis; assay: Antimicrobial activity against 1.6X10'-3 cfu/ml Staphylococcus epidermidis ATCC 12228 after 1 to 4 days; assay type: functional; summary of the method: as §1

SMILES	Activity [1]	Activity (Mus musculus)	MIC (Staphylococcus aureus) [µg/mL]	MIC (Cutibacterium acnes) [µg/mL]	MIC [2] [µg/mL]
Cc1ccc(C(c2c(O)c3ccccc3oc2=O)c2c(O)c3ccccc3oc2=O)cc1	Active	Non-toxic	–	–	–
O=c1c(C(c2ccc(C(c3c(O)oc4ccccc4c3=O)c3c(O)oc4ccccc4c3=O)cc2)c2c(O)oc3ccccc3c2=O)c(O)oc2ccccc12	Active	Non-toxic	–	–	–
COc1ccc(C(c2c(O)c3ccccc3oc2=O)c2c(O)c3ccccc3oc2=O)cc1	Active	Non-toxic	–	–	–
O=c1oc2ccccc2c(O)c1C(c1cc([N+](=O)[O-])ccc1O)c1c(O)c2ccccc2oc1=O	Active	–	–	–	–
O=c1c(C(c2ccccc2)c2c(O)oc3ccccc3c2=O)c(O)oc2ccccc12	Active	–	–	–	–
COc1cc(C(c2c(O)oc3ccccc3c2=O)c2c(O)oc3ccccc3c2=O)cc(OC)c1OC	Active	–	–	–	–
O=c1c(C(c2ccc([N+](=O)[O-])cc2)c2c(O)oc3ccccc3c2=O)c(O)oc2ccccc12	Active	Non-toxic	3.7 (≈ 8.09 µM)	0.5 (≈ 1.09 µM)	1.3 (≈ 2.84 µM)
O=c1oc2ccccc2c(O)c1C(c1cccc(O)c1O)c1c(O)c2ccccc2oc1=O	Active	Non-toxic	6.5 (≈ 14.6 µM)	0.5 (≈ 1.13 µM)	1.9 (≈ 4.28 µM)
